Nine compounds from ChEMBL document CHEMBL1140468, “Design, synthesis and biological evaluation of substituted dioxodibenzothiazepines and dibenzocycloheptanes as farnesyltransferase inhibitors” (Bioorg Med Chem Lett, 2007) can be followed below.

One assay concerns PC-3. Description: Antiproliferative activity against PC3 cells by colorimetric MTT assay. Type of assay: functional, cell-based. The following applies: Homo sapiens. A digest of the protocol:
(§1)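 Proliferation of the human tumour lines DU145, PC-3 and MCF-7 was read out by colorimetric MTT assay. Values come from at least three independent determinations, with standard deviation below 10%.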
Background: Tetrazolium dyes change colour on reduction, which living cells bring about.

The target of assay [1] is Protein farnesyltransferase (Homo sapiens, UniProt P49354+P49356). Description: Inhibition of FTase by fluorescence spectrometry technique. Type of assay: protein-complex assay.
In assay [2] the test system is L1210. The experiment in a line: Antiproliferative activity against L1210 cells by cell numeration. The following applies: Mus musculus.
Another assay deals with MCF7. Description: Antiproliferative activity against MCF7 cells by colorimetric MTT assay. Type of assay: functional, cell-based. As to conditions: Homo sapiens. In short, it runs like this:
as §1

Assay [3] has as its system DU-145. The experiment in a line: Antiproliferative activity against DU145 cells by colorimetric MTT assay. Type of assay: functional, cell-based. The following applies: Homo sapiens. In short, it runs like this:
as §1

In assay [4] the test system is L1210. The experiment in a line: Antiproliferative activity against L1210 cells by cell numeration at 10 uM. The following applies: Mus musculus.
Assay [5] relates to DU-145. The experiment in a line: Antiproliferative activity against DU145 cells by colorimetric MTT assay at 100 uM. Type of assay: functional. The following applies: Homo sapiens.

As a reminder, the IC50 is the concentration at which inhibition is half-maximal. A high value points to weaker potency in that assay. Broadly, the inhibition is how much of the control response was suppressed.

A value given as a limit tells only on which side of the number the result lay.

Regarding `N#Cc1ccc(Cn2cncc2CN2CCN(C3c4ccccc4CCc4ccccc43)CC2)cc1`, the IC50 amounted to 11.4 µM in the assay with PC-3; 0.31 µM in assay [1]; 4.85 µM with L1210 [2]; 45 µM with MCF7; 9.55 µM in the assay with DU-145 [3].
Take `N#Cc1ccc(Cn2cncc2CN2CCCN(C3c4ccccc4N(CCCN4CCOCC4)S(=O)(=O)c4ccccc43)CC2)cc1` (centres undefined): the IC50 was 27.3 µM in the assay on PC-3; 0.0173 µM in assay [1]; 4.57 µM in the assay on L1210 [2]; 33 µM with MCF7; 47.4 µM in the assay with DU-145 [3].
With `N#Cc1ccc(Cn2cncc2CN[C@H](CC(=O)N[C@@H](Cc2ccccc2)C(N)=O)Cc2ccccc2)cc1`, the IC50 in the assay with PC-3 is > 100 µM; in assay [1] it was 0.0285 µM; in the assay on MCF7, > 100 µM; in the assay with DU-145 [3], > 100 µM. The same compound had an inhibition at 10 µM with L1210 [4] of 41%.
With `CN1c2ccccc2C(N2CCCN(Cc3cncn3Cc3ccc(C#N)cc3)CC2)c2ccccc2S1(=O)=O` (centres undefined), the IC50 amounted to 50 µM with PC-3; 0.0448 µM in assay [1]; 4.76 µM in the assay on L1210 [2]; 48 µM in the assay with MCF7; 59.8 µM in the assay on DU-145 [3].
For the compound `N#Cc1ccc(Cn2cncc2CN2CCCN(C3c4ccccc4CCc4ccccc43)CC2)cc1`, at 10 µM the inhibition in the assay on L1210 [4] was 34%. The IC50 in assay [1] came to 0.285 µM; in the assay on MCF7, 41 µM; in the assay with DU-145 [3] it was 51.3 µM.
On to `COC(=O)[C@H](Cc1ccccc1)N(C(=O)c1ccccc1)C1CCN(Cc2cncn2Cc2ccc(C#N)cc2)CC1`, for which the IC50 in assay [1] came out at 0.022 µM; in the assay with L1210 [2], 4.95 µM.
`CN1c2ccccc2C(N2CCN(Cc3cncn3Cc3ccc(C#N)cc3)CC2)c2ccccc2S1(=O)=O` (centres undefined): the IC50 in the assay with PC-3 was found to be 69.4 µM; in assay [1], 0.045 µM; in the assay with L1210 [2], 3.9 µM; with MCF7, 76 µM; in the assay on DU-145 [3] it was 100 µM.
As for `CCCN1c2ccccc2C(N2CCCN(Cc3cncn3Cc3ccc(C#N)cc3)CC2)c2ccccc2S1(=O)=O` (centres undefined), the IC50 was 34.1 µM in the assay on PC-3, 0.0465 µM in assay [1] and 4 µM in the assay on L1210 [2]. The compound also displayed an inhibition at 100 µM in the assay with DU-145 [5] of 38%.
For the compound `CCCCN1c2ccccc2C(N2CCCN(Cc3cncn3Cc3ccc(C#N)cc3)CC2)c2ccccc2S1(=O)=O` (centres undefined), the IC50 in assay [1] was 0.043 µM; with L1210 [2], 3 µM; in the assay with MCF7 it was 66 µM; in the assay with DU-145 [3] it was 100 µM.
